Measured values from ChEMBL document CHEMBL4689842, “EUbOPEN Chemogenomics Library wave 1” (2021).

Test system: U2OS
Assay: Multiplex assay against U2OS
Format: toxicity, cell-based
Settings: human
Procedure, shortened: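 Live cells were stained at seeding with Hoechst33342, BioTracker Green Microtubule Cytoskeleton Dye, MitoTracker Red and Annexin V Alexa Fluor 680, then imaged on a CQ1 microscope at 37°C and 5% CO2 after compound addition. CellPathfinder machine-learning gating split cells into Hoechst high-intensity objects or normal cells. Normal cells were split into healthy, pyknosed or fragmented nuclei, and pyknosed cells into mitotic or apoptotic. Tubulin, mitochondrial-mass and membrane-permeability phenotypes are per cents of healthy-nucleus cells.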

[1] = 12 h, 1 µM, compound concentration 1 uM, replicate 1
[2] = 12 h, 1 µM, compound concentration 1 uM, replicate 2
[3] = 12 h, 10 µM, compound concentration 10 uM, replicate 1
[4] = 12 h, 10 µM, compound concentration 10 uM, replicate 2
[5] = 24 h, 1 µM, compound concentration 1 uM, replicate 1
[6] = 24 h, 1 µM, compound concentration 1 uM, replicate 2
[7] = 24 h, 10 µM, compound concentration 10 uM, replicate 1
[8] = 24 h, 10 µM, compound concentration 10 uM, replicate 2

CC(C)(C)c1cnc(CSc2cnc(NC(=O)C3CCNCC3)s2)o1 [BMS-387032]
Population Apoptotic (%) [1]: 26% | Population Fragmented Nuclei (%) [1]: 13% | Population Healthy Nuclei (%) [1]: 69% | Population Hoechst High Intensity Objects (%) [1]: 4% | Population Membrane Permeable-Phenotype (%) [1]: 15% | Population Mitochondria Different-Phenotype (%) [1]: 17% | Population Mitotic Cells (%) [1]: 73% | Population Normal (%) [1]: 95% | Population Pyknosed Nuclei (%) [1]: 16% | Population Tubulin-Different-Phenotype (%) [1]: 39% | Total Cell Count [1]: 140 | Population Apoptotic (%) [2]: 14% | Population Fragmented Nuclei (%) [2]: 11% | Population Healthy Nuclei (%) [2]: 80% | Population Hoechst High Intensity Objects (%) [2]: 15% | Population Membrane Permeable-Phenotype (%) [2]: 21% | Population Mitochondria Different-Phenotype (%) [2]: 31% | Population Mitotic Cells (%) [2]: 85% | Population Normal (%) [2]: 84% | Population Pyknosed Nuclei (%) [2]: 7% | Population Tubulin-Different-Phenotype (%) [2]: 37% | Total Cell Count [2]: 143 | Population Apoptotic (%) [3]: 40% | Population Fragmented Nuclei (%) [3]: 18% | Population Healthy Nuclei (%) [3]: 61% | Population Hoechst High Intensity Objects (%) [3]: 3% | Population Membrane Permeable-Phenotype (%) [3]: 22% | Population Mitochondria Different-Phenotype (%) [3]: 26% | Population Mitotic Cells (%) [3]: 60% | Population Normal (%) [3]: 96% | Population Pyknosed Nuclei (%) [3]: 19% | Population Tubulin-Different-Phenotype (%) [3]: 31% | Total Cell Count [3]: 144 | Population Apoptotic (%) [4]: 18% | Population Fragmented Nuclei (%) [4]: 19% | Population Healthy Nuclei (%) [4]: 63% | Population Hoechst High Intensity Objects (%) [4]: 13% | Population Membrane Permeable-Phenotype (%) [4]: 10% | Population Mitochondria Different-Phenotype (%) [4]: 47% | Population Mitotic Cells (%) [4]: 81% | Population Normal (%) [4]: 86% | Population Pyknosed Nuclei (%) [4]: 17% | Population Tubulin-Different-Phenotype (%) [4]: 25% | Total Cell Count [4]: 109 | Population Apoptotic (%) [5]: 82% | Population Fragmented Nuclei (%) [5]: 13% | Population Healthy Nuclei (%) [5]: 75% | Population Hoechst High Intensity Objects (%) [5]: 5% | Population Membrane Permeable-Phenotype (%) [5]: 23% | Population Mitochondria Different-Phenotype (%) [5]: 34% | Population Mitotic Cells (%) [5]: 17% | Population Normal (%) [5]: 94% | Population Pyknosed Nuclei (%) [5]: 10% | Population Tubulin-Different-Phenotype (%) [5]: 38% | Total Cell Count [5]: 200 | Population Apoptotic (%) [6]: 55% | Population Fragmented Nuclei (%) [6]: 11% | Population Healthy Nuclei (%) [6]: 80% | Population Hoechst High Intensity Objects (%) [6]: 8% | Population Membrane Permeable-Phenotype (%) [6]: 22% | Population Mitochondria Different-Phenotype (%) [6]: 36% | Population Mitotic Cells (%) [6]: 44% | Population Normal (%) [6]: 91% | Population Pyknosed Nuclei (%) [6]: 8% | Population Tubulin-Different-Phenotype (%) [6]: 36% | Total Cell Count [6]: 166 | Population Apoptotic (%) [7]: 64% | Population Fragmented Nuclei (%) [7]: 22% | Population Healthy Nuclei (%) [7]: 45% | Population Hoechst High Intensity Objects (%) [7]: 9% | Population Membrane Permeable-Phenotype (%) [7]: 29% | Population Mitochondria Different-Phenotype (%) [7]: 43% | Population Mitotic Cells (%) [7]: 35% | Population Normal (%) [7]: 90% | Population Pyknosed Nuclei (%) [7]: 32% | Population Tubulin-Different-Phenotype (%) [7]: 41% | Total Cell Count [7]: 174 | Population Apoptotic (%) [8]: 78% | Population Fragmented Nuclei (%) [8]: 12% | Population Healthy Nuclei (%) [8]: 52% | Population Hoechst High Intensity Objects (%) [8]: 17% | Population Membrane Permeable-Phenotype (%) [8]: 24% | Population Mitochondria Different-Phenotype (%) [8]: 41% | Population Mitotic Cells (%) [8]: 21% | Population Normal (%) [8]: 82% | Population Pyknosed Nuclei (%) [8]: 34% | Population Tubulin-Different-Phenotype (%) [8]: 27% | Total Cell Count [8]: 118

CCOc1cc2ncc(C#N)c(Nc3ccc(OCc4cccc(F)c4)c(Cl)c3)c2cc1NC(=O)/C=C/CN(C)C [HKI-357]
Population Apoptotic (%) [1]: 58% | Population Fragmented Nuclei (%) [1]: 5% | Population Healthy Nuclei (%) [1]: 86% | Population Hoechst High Intensity Objects (%) [1]: 1% | Population Membrane Permeable-Phenotype (%) [1]: 21% | Population Mitochondria Different-Phenotype (%) [1]: 12% | Population Mitotic Cells (%) [1]: 41% | Population Normal (%) [1]: 98% | Population Pyknosed Nuclei (%) [1]: 8% | Population Tubulin-Different-Phenotype (%) [1]: 14% | Total Cell Count [1]: 156 | Population Apoptotic (%) [2]: 25% | Population Fragmented Nuclei (%) [2]: 11% | Population Healthy Nuclei (%) [2]: 84% | Population Hoechst High Intensity Objects (%) [2]: 16% | Population Membrane Permeable-Phenotype (%) [2]: 19% | Population Mitochondria Different-Phenotype (%) [2]: 25% | Population Mitotic Cells (%) [2]: 75% | Population Normal (%) [2]: 83% | Population Pyknosed Nuclei (%) [2]: 4% | Population Tubulin-Different-Phenotype (%) [2]: 21% | Total Cell Count [2]: 141 | Population Apoptotic (%) [3]: 56% | Population Fragmented Nuclei (%) [3]: 13% | Population Healthy Nuclei (%) [3]: 69% | Population Hoechst High Intensity Objects (%) [3]: 5% | Population Membrane Permeable-Phenotype (%) [3]: 43% | Population Mitochondria Different-Phenotype (%) [3]: 33% | Population Mitotic Cells (%) [3]: 43% | Population Normal (%) [3]: 94% | Population Pyknosed Nuclei (%) [3]: 16% | Population Tubulin-Different-Phenotype (%) [3]: 95% | Total Cell Count [3]: 210 | Population Apoptotic (%) [4]: 69% | Population Fragmented Nuclei (%) [4]: 20% | Population Healthy Nuclei (%) [4]: 65% | Population Hoechst High Intensity Objects (%) [4]: 12% | Population Membrane Permeable-Phenotype (%) [4]: 31% | Population Mitochondria Different-Phenotype (%) [4]: 39% | Population Mitotic Cells (%) [4]: 30% | Population Normal (%) [4]: 87% | Population Pyknosed Nuclei (%) [4]: 13% | Population Tubulin-Different-Phenotype (%) [4]: 88% | Total Cell Count [4]: 119 | Population Apoptotic (%) [5]: 32% | Population Fragmented Nuclei (%) [5]: 7% | Population Healthy Nuclei (%) [5]: 82% | Population Hoechst High Intensity Objects (%) [5]: 2% | Population Membrane Permeable-Phenotype (%) [5]: 23% | Population Mitochondria Different-Phenotype (%) [5]: 16% | Population Mitotic Cells (%) [5]: 67% | Population Normal (%) [5]: 97% | Population Pyknosed Nuclei (%) [5]: 10% | Population Tubulin-Different-Phenotype (%) [5]: 17% | Total Cell Count [5]: 172 | Population Apoptotic (%) [6]: 45% | Population Fragmented Nuclei (%) [6]: 9% | Population Hoechst High Intensity Objects (%) [6]: 7% | Population Membrane Permeable-Phenotype (%) [6]: 10% | Population Mitochondria Different-Phenotype (%) [6]: 23% | Population Mitotic Cells (%) [6]: 54% | Population Normal (%) [6]: 92% | Population Pyknosed Nuclei (%) [6]: 8% | Population Tubulin-Different-Phenotype (%) [6]: 27% | Total Cell Count [6]: 154 | Population Apoptotic (%) [7]: 84% | Population Fragmented Nuclei (%) [7]: 8% | Population Healthy Nuclei (%) [7]: 68% | Population Hoechst High Intensity Objects (%) [7]: 4% | Population Membrane Permeable-Phenotype (%) [7]: 32% | Population Mitochondria Different-Phenotype (%) [7]: 58% | Population Mitotic Cells (%) [7]: 15% | Population Normal (%) [7]: 95% | Population Pyknosed Nuclei (%) [7]: 23% | Population Tubulin-Different-Phenotype (%) [7]: 81% | Total Cell Count [7]: 272 | Population Apoptotic (%) [8]: 86% | Population Healthy Nuclei (%) [8]: 74% | Population Hoechst High Intensity Objects (%) [8]: 12% | Population Membrane Permeable-Phenotype (%) [8]: 23% | Population Mitochondria Different-Phenotype (%) [8]: 69% | Population Mitotic Cells (%) [8]: 13% | Population Normal (%) [8]: 87% | Population Pyknosed Nuclei (%) [8]: 17% | Population Tubulin-Different-Phenotype (%) [8]: 84% | Total Cell Count [8]: 141
